RGS4 pot = RGS4 potentiators or activators, primary screen, cell-based, HEK293 M3R inducible RGS4, calcium flux. carbachol calcium flux Fluo4; stronger effect = lower value. B-score at 10 µM. 310,000 compounds, 0.92% hits;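 active = B-score of the integrated calcium signal more than 4 SD below the library mean, with starting fluorescence not abnormally high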;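 note: negative B-score means reduced calcium response which marks RGS4 activation or potentiation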
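System: HEK293 FlpIn-TREx cells, stable M3R, doxycycline-inducible RGS4. Timing: overnight RGS4 induction, 30 min dye load 37 °C, 20 min compound RT. Also added: carbachol, ECmax concentration. Measured by: Fluo4 fluorescence kinetic imaging of calcium. Evaluation: integrated calcium ratio converted to B score.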
PHOSPHO1 block = PubChem AID 1565. Phosphoethanolamine/phosphocholine phosphatase (Homo sapiens), Q8TCT1. recombinant PHOSPHO1, absorbance phosphatase assay. inhibition, % at 13.3 µM. 290,000 compounds, 1.1% hits; in the data active = inhibition above about 60%
Target sequence (Q8TCT1 whole entry, looked up): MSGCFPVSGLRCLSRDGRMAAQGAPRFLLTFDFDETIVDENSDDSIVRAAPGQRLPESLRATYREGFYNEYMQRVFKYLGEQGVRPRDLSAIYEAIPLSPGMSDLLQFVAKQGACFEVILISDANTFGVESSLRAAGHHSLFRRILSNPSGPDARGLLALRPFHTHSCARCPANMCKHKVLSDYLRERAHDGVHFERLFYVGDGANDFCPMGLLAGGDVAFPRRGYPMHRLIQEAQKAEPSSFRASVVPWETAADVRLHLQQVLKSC
MrgX1 agonist = agonists of human MrgX1 receptor, primary screen, HEK293 cells, Fluo-4 calcium flux | Fluo-4 calcium fluorescence, agonist mode; stronger effect = higher value | B-score at 10 µM | 310,000 compounds, 0.44% hits;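 active = calcium response B-score plate-corrected fluorescence ratio at least 3 library SD, with starting fluorescence B-score inside 5 SD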
Target sequence (Q96LB2 whole entry, looked up): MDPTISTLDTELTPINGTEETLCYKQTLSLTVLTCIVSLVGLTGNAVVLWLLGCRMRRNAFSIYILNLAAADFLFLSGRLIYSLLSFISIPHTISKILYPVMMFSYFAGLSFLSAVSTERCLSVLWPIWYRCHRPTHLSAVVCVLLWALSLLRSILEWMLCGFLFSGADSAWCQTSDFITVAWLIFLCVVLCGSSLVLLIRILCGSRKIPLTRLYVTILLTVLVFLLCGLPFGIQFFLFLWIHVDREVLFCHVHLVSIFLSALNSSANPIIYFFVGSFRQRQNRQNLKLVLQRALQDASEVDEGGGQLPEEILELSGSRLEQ
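System: HEK293 cells stably expressing human MrgX1 receptor; Dosing: test compound in the initial addition of three; Schedule: overnight plating, then 30 min 37 °C plus 30 min room-temperature dye loading; Detection: kinetic calcium dye fluorescence, Fluo-4 NW; Controls: per-plate positive and negative controls for Z′ factor.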
MrgX1 antagonist = antagonists of human MrgX1 receptor, primary screen, HEK293 cells, Fluo-4 calcium flux. Mas-related G-protein coupled receptor member X1 (Homo sapiens), Q96LB2. B-score at 10 µM. 310,000 compounds, 1.3% hits. AID 588676, 2011. BAM8-22 antagonism; stronger effect = lower value;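 active = calcium-response B-score plate-corrected more than 3 library SD below zero, starting fluorescence within 5 deviations, no agonist response on first addition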;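 note: peak minus trough fluorescence over baseline after final BAM8-22 challenge near maximal dose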
MrgX1 PAM = positive allosteric modulators of MrgX1, primary screen, HEK293 cells, Fluo-4 calcium flux; Mas-related G-protein coupled receptor member X1 (Homo sapiens), Q96LB2; FDSS; stronger effect = higher value; B-score at 10 µM; 310,000 compounds, 0.63% hits;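 active = plate-corrected calcium response at least 3 library SD above typical, normal starting fluorescence, not activating the receptor alone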;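 note: compound read alongside a low EC10 to EC30 dose of BAM8-22 agonist; peak minus trough fluorescence over baseline measured at the second addition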
RGS4 block = RGS4 inhibitors, primary screen, cell-based, HEK293 M3R inducible RGS4, calcium flux; 310,000 compounds, 0.45% hits; B-score at 10 µM; Fluo-4 calcium flux; stronger effect = higher value; triggered by carbachol at its EC20; AID 463165, 2010;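 active = B-score, a plate-corrected calcium signal, over three deviations above library mean, with baseline fluorescence within five deviations of library mean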;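 note: RGS4 expression induced by doxycycline in cells with stable M3 receptor; B-score is computed from the integrated fluorescence ratio over baseline after carbachol; higher B-score means a larger calcium signal and so more RGS4 inhibition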
Target sequence (P49798 whole entry, looked up): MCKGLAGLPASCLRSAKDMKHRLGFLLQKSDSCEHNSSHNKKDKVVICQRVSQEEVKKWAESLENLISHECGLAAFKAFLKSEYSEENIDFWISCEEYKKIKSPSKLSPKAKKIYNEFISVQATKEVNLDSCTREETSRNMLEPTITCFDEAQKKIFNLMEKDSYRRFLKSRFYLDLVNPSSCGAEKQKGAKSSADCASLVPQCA
RGS4 act valid = reduced carbachol calcium response, RGS4-induced M3R cells, confirmation, RGS4 activator project, cell-based, HEK293 M3R/RGS4 inducible, calcium flux, duplicate; inhibition, % at 10 µM; carbachol calcium flux Fluo4; shares compounds with RGS4 pot; 1,100 compounds, 89% hits;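 active = inhibition above 3 SD of the buffer control wells, cut at about 41% in these data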;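 note: signal is the integrated peak-minus-minimum Fluo4 fluorescence over baseline ratio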
M3R Ca counter = activity in cells without induced RGS4 expression | shares compounds with RGS4 pot | HEK293 M3R non-induced RGS4, Fluo4 calcium flux; after carbachol challenge at its EC90 | inhibition, % at 10 µM | 1,100 compounds, 82% hits;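 active = inhibition exceeding 3 SD of buffer-only control wells, cut at about 26% in these data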;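 note: percent drop in integrated peak-minus-baseline over baseline Fluo4 ratio after carbachol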
RGS4 inh valid = enhanced carbachol calcium response, M3R/RGS4 cells, RGS4 inhibitor project, cell-based, validation screen, HEK293 M3R/RGS4, calcium flux | calcium response, % at 10 µM | 1,700 compounds, 65% hits | carbachol calcium Fluo-4 fluorescence; carbachol added at its EC20; 0 = buffer wells, 100 = carbachol control | shares compounds with RGS4 block;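 active = duplicate-averaged calcium response above the buffer-only control mean plus 5 SD of those controls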;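 note: integrated fluorescence ratio F max minus min over baseline F0; higher response in RGS4-induced cells means RGS4 inhibition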
RGS4 uninduced = carbachol calcium response in non-induced M3R cells, confirmation, counter-screen for RGS4 inhibitor project, cell-based, HEK293 M3R | shares compounds with RGS4 block | carbachol calcium Fluo-4; submaximal (EC20) carbachol stimulus; buffer wells 0%, carbachol control wells 100% | activity (percent), % at 10 µM | AID 493000, 2010 | 1,900 compounds, 20% hits; call rule not given here;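 note: RGS4 induction absent so cells express M3R without RGS4; higher means more calcium signal and flags a non-specific hit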
M3R basal Ca ctr = second RGS4 inhibitor counter-screen in uninduced cells lacking carbachol | shares compounds with RGS4 block | HEK293 M3R/RGS4 non-induced, Fluo-4 calcium, no carbachol; normalised: buffer wells 0%, carbachol wells 100% | calcium response (agonist-mode artifact), % at 10 µM | 1,900 compounds, 22% hits;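 active = duplicate-averaged calcium rise in uninduced cells above buffer wells' mean plus 5 SD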
MrgX1 ant reconf = MrgX1 receptor antagonists, duplicate retest, confirmation, HEK293 cells, Fluo-4 calcium flux | shares compounds with MrgX1 antagonist | BAM8-22 calcium flux; stronger effect = lower value | remaining BAM8-22 calcium response % of control (stronger effect = lower value), % at 10 µM | 2,300 compounds, 19% hits | AID 602420, 2012;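 active = remaining agonist calcium response no higher than 100% minus 3 SD of agonist-only control wells, with starting fluorescence near control levels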;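 note: agonist BAM8-22 given at a near maximal EC90 to ECmax level; peak minus minimum fluorescence divided by baseline after agonist addition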
HEK293 Ca flux = nonspecific calcium signal in parental HEK293, confirmation, counter-screen for MrgX1 antagonist project, parental HEK293 cells, Fluo-4 calcium flux | 4,000 compounds, 2% hits | fluorescence ratio F(max-min)/F0 at 10 µM | shares compounds with MrgX1 antagonist | Fluo-4 calcium fluorescence, FDSS;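 active = duplicate-averaged calcium fluorescence ratio at least three times the standard deviation of buffer wells, a nonspecific response in parental cells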
HEK293 Ca counter = calcium response in parental HEK293 cells, primary screen, counter-screen for MrgX1 allosteric activator project, cell-based, Fluo-4 calcium flux, duplicate; AID 624114, 2012; 4,000 compounds, 0.4% hits; shares compounds with MrgX1 antagonist; fluorescence ratio F(max-min)/F0 at 10 µM; Fluo-4 fluorescence ratio; stronger effect = higher value;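 active = calcium fluorescence ratio, averaged over duplicates, at least 3 SD of the buffer-well ratio, meaning a nonspecific response in receptor-free cells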;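 note: untransfected parental HEK293 lacking MrgX1 used as counterscreen for MrgX1 allosteric activators; fluorescence change taken during the second addition on a kinetic imager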
HEK293 Ca cntr2 = calcium response in parental HEK293 cells, primary screen, counter-screen for MrgX1 agonist project, cell-based, Fluo-4 calcium flux, duplicate, agonist mode. shares compounds with MrgX1 antagonist. Fluo-4 calcium fluorescence (FDSS); stronger effect = higher value. fluorescence ratio F(max-min)/F0 at 10 µM. 4,000 compounds, 8.7% hits;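 active = calcium fluorescence ratio at least three times the spread of buffer wells, meaning a non-specific response in parental cells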
Numbers without * were called inactive; i = inactive; / = not tested or not shown. In the library only some 4.5% were active in any assay of this set; here they are far more common.

SMILES	RGS4 pot	PHOSPHO1 block	MrgX1 agonist	MrgX1 antagonist	MrgX1 PAM	RGS4 block	RGS4 inh valid	RGS4 uninduced	M3R basal Ca ctr	others
CCOc1cccc(CN2CCCC(CNC(=O)c3cccc(OC)c3OC)C2)c1 (stereo not drawn)	i	19	i	i	i	i	/	/	/
COc1ccc(C(=O)/C=C/c2ccc(O)cc2)c(O)c1CC=C(C)C	i	4	i	i	i	6.4*	19%*	i	i
O=C1ON=C(c2ccccc2)/C1=C/c1ccc(O)cc1	i	24	i	i	i	11*	24%*	i	22%*
NNc1nc(Nc2ccc([N+](=O)[O-])cc2)nc(N2CCCCCC2)n1	i	29	i	i	i	5.7*	i	i	i
O=C(NCc1ccccc1)c1ccc2nc(-c3ccco3)c(-c3ccco3)nc2c1	i	42	i	i	i	i	/	/	/
CCOC(=O)c1c(C)[nH]c(C)c1S(=O)(=O)N1CCOCC1	i	-13	i	i	i	i	/	/	/
COc1ccccc1C(=O)Nc1nc(-c2ccc(S(=O)(=O)N3CCOCC3)cc2)cs1	-9.6*	11	i	-8.3*	i	i	/	/	/	RGS4 act valid=92*;M3R Ca counter=58*;MrgX1 ant reconf=51%*;HEK293 Ca flux=i;HEK293 Ca counter=i;HEK293 Ca cntr2=i
CCOC(=O)c1ccc(NC(=S)N2CCSC2c2ccc(Cl)cc2)cc1 (stereo not drawn)	-8.8*	-21	i	-6.3*	i	i	/	/	/	RGS4 act valid=94*;M3R Ca counter=91*;MrgX1 ant reconf=58%*;HEK293 Ca flux=i;HEK293 Ca counter=49*;HEK293 Ca cntr2=i
CC(C)(C)C(=O)COC(=O)c1c2c(nc3ccccc13)CCC2	i	28	i	i	i	i	/	/	/
N#Cc1c(NC(=O)C2CC=CCC2C(=O)O)sc2c1CCCCCC2 (stereo not drawn)	i	-9	i	i	i	5*	20%*	i	i
COc1ccc([N+](=O)[O-])cc1/C=N/Nc1nc(N2CCCCC2)nc(N2CCCCC2)n1	i	-18	i	i	i	4.8*	10%*	i	i
CCN(CC)CC#CCC(O)(c1ccccc1)C1CCCC1 (stereo not drawn)	-7.9*	7	i	-8.7*	i	i	/	/	/	RGS4 act valid=94*;M3R Ca counter=91*;MrgX1 ant reconf=i;HEK293 Ca flux=i;HEK293 Ca counter=i;HEK293 Ca cntr2=i
COc1ccc(C(=O)N/C(=C\c2cn(S(=O)(=O)N(C)C)c3ccccc23)C(=O)NCCN2CCOCC2)cc1	i	55	i	i	i	i	/	/	/
Nc1c(C(=O)c2ccc(Cl)cc2)oc2ccccc12	i	6	i	i	i	i	/	/	/
Nc1sc(-c2ccccc2)cc1C(=O)N/N=C/c1ccc(Cl)cc1	i	2	i	i	i	4.7*	14%*	28%*	i
Cc1ccc(CNC(=O)CNC(=O)c2ccc(Br)o2)cc1	i	43	i	i	i	i	/	/	/
CC1=NN(Cc2ccccc2)C(=O)C1C(c1ccncc1)C(C#N)C#N (stereo not drawn)	i	-1	i	i	i	4.8*	7.5%*	i	i
COc1ccc(-c2nc(NC(=O)c3[nH]c(C)c(C(C)=O)c3C)sc2C)cc1	-11*	-1	i	-8.5*	i	i	/	/	/	RGS4 act valid=92*;M3R Ca counter=92*;MrgX1 ant reconf=53%*;HEK293 Ca flux=i;HEK293 Ca counter=i;HEK293 Ca cntr2=i
O=C(NS(=O)(=O)c1ccccc1)c1ccccc1	i	-4	i	i	i	i	/	/	/
Cn1c(SCC(=O)c2ccc(O)c(O)c2)nnc1-c1ccccc1	i	1	i	i	i	i	/	/	/
Cc1ccc(S(=O)(=O)N2CCOC23CCN(C(=O)C(=O)NCc2ccccc2)CC3)cc1	i	/	i	i	i	i	/	/	/
Cc1c(/C=N/NC(=O)CNc2ccccc2)c2ccccn2c1C(=O)c1ccncc1	i	-7	i	i	i	i	i	i	i
O=C1/C(=C\c2cccc(O)c2)SC(=S)N1Cc1ccccc1	i	-8	i	i	i	i	i	i	i

Screening results (PubChem BioAssay)
